# Data: paper PMC5224916 (Journal of controlled release : official journal of the …, 2016)
# Key:
# [1] = test system: Caco2, MCF7, and MDA-MB-231 cells; experiment: In vitro cellular uptake assays; type: cell-based, human; conditions: 2 h incubation
# Summary of the method: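 Caco2, MCF7 and MDA-MB-231 cells were incubated 2 h with free DiD or DiD-loaded plain or Fc-targeted nanoparticles, then fixed in 4% formalin in PBS. Membranes were labelled with a lipophilic dye and nuclei counterstained with DAPI; cells were examined by fluorescence microscopy. For competition, cells were pretreated 30 min with IgG Fc fragments.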
# [2] = test system: intestinal epithelium (duodenum villi); experiment: In vivo intestinal uptake of nanoparticles; parameters: species or system CD-1 mice and nude mice; conditions: 0.5 mg/kg oral gavage, 2 h, CD-1 and nude mice
# Caco2 cell monolayers = experiment: Caco2 cell monolayer permeability assay; type: in vitro ADME, human; conditions: apical to basolateral, 5 µg/mL, 120 min, 37°C, HPLC
# Summary of the method: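 Caco2 cells grown on polycarbonate Transwell inserts, with monolayer integrity followed by TEER. Free or nanoparticle-formulated test compound (5 µg/mL) added apically; apical-to-basolateral transport tracked over 120 min by HPLC. Papp = (∂Q/∂t)/(A×C₀). For competition, cells were pretreated 30 min with IgG Fc fragments; transported Fc was quantified by human IgG Fc ELISA. Means ± SEM, at least three independent experiments.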
# MCF7 cells = experiment: Cell cycle distribution assay; type: cell-based, human; conditions: MCF7, 24 h, tested 0, 20, 50, 100 ng/mL
# MDA-MB-231 cells = experiment: Cell cycle distribution assay; type: cell-based, human; conditions: MDA-MB-231, 24 h, tested 0, 20, 50, 100 ng/mL
# MDM2 = MDM2 (Homo sapiens, UniProt Q00987); experiment: Western blotting of MDM2, p53 and p21 in breast cancer cells; type: cell-based; conditions: 20 ng/mL, 24 h, MCF7 and MDA-MB-231 cells
# [3] = Plasma pharmacokinetics after oral administration; type: in vivo; conditions: 160 mg/kg oral, female CD-1 mice
# Summary of the method: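 Female CD-1 mice were randomised into three groups and given a single oral dose of 160 mg/kg: free compound in PEG400:ethanol:saline (57.1:14.3:28.6), plain nanoparticles or Fc-targeted nanoparticles.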
# [4] = test system: MDA-MB-231 orthotopic tumors; experiment: MDA-MB-231 orthotopic tumor model, in vivo efficacy; parameters: species or system nude mice; conditions: 160 mg/kg/day oral
# Summary of the method: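 Female athymic nu/nu mice, 4–6 weeks, received 1×10⁶ MDA-MB-231 cells in the second thoracic mammary fat pad under anaesthesia. After 2 weeks, mice were split into groups of 10. Dosing was by oral gavage, 5 days/week for 24 days: free compound in PEG400:ethanol:saline (57.1:14.3:28.6) or nanoparticles at 160 mg/kg/day, Fc-targeted form at 80 or 160 mg/kg/day; controls got vehicle. Mice with lung metastasis were counted at the end.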
# Sequence of MDM2 (Q00987 whole entry): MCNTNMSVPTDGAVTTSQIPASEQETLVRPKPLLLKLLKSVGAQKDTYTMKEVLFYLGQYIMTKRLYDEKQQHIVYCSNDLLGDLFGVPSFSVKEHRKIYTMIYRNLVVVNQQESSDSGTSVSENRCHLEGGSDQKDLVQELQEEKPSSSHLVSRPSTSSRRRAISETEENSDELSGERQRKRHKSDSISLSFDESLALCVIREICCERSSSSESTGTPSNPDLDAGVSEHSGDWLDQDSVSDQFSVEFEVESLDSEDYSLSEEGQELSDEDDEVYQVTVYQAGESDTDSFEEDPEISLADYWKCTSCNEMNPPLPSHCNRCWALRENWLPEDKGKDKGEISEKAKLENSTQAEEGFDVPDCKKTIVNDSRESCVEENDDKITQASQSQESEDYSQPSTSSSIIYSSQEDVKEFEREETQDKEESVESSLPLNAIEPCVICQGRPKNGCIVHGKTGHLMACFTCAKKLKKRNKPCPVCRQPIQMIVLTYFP
SMILES,Cellular uptake of DiD (fluorescence microscopy) [1],DiD fluorescence in the villi of the duodenum [2],Apparent permeability coefficient (Papp) (Caco2 cell monolayers) [×10⁻⁶ cm/s],Concentration at which G2/M phase cell cycle arrest starts to be induced (MCF7 cells) [ng/mL],Concentration at which G2/M phase cell cycle arrest starts to be induced (MDA-MB-231 cells) [ng/mL],"Effect on MDM2, p53 and p21 expression (MDM2)",Cmax (peak plasma concentration of SP141) [3] [ng/mL],"Inhibition of MDA-MB-231 tumor growth ([4]; 5 days/week, Day 24) [%]","Incidence of lung metastasis (mice with metastatic lesions in the lungs) ([4]; 24 days, 10 mice/group)"
"CCCCCCCCCCCCCCCCCCN1C(=CC=CC=CC2=[N+](CCCCCCCCCCCCCCCCCC)c3ccccc3C2(C)C)C(C)(C)c2ccccc21.[O-][Cl+3]([O-])([O-])[O-] [DiD, 1,1'-dioctadecyl-3,3,3',3'-tetramethylindodicarbocyanine perchlorate]",unable to diffuse into the cells,not observed,,,,,,,
COc1ccc2[nH]c3c(-c4cccc5ccccc45)nccc3c2c1 [SP141],,,70,100,100,did not show significant effects,4300,51,4/10
